Measurements: ChEMBL document CHEMBL1123137 (J Med Chem, 1985)

How the values were obtained:
[1] = biological target: Albumin (Bos taurus, UniProt P02769); experiment: Serum albumin binding; settings: cattle
Procedure, shortened: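 Affinity for bovine serum albumin measured by Hummel–Dreyer method adapted for HPLC. Samples of BSA (0.25–2 g/dL) with 25 μM analogue in 0.1 M NaH2PO4, pH 7.4, were applied to an Aquapore OH-100 column equilibrated with 25 μM analogue in the same buffer. Effluent absorbance was read at 254 nm. Duplicate estimates were made at each of two BSA concentrations, usually 1 and 2 g/dL.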

[2] = HPLC capacity factor (k'); format: ADME
[3] = biological target: Adenosine receptor A2a (Canis lupus familiaris) (UniProt P11617); experiment: Molar potency ratio was evaluated
[4] = Ionisation constant (pKa); format: physicochemical

Chain of Adenosine receptor A2a (Canis lupus familiaris) (P11617 whole entry, looked up): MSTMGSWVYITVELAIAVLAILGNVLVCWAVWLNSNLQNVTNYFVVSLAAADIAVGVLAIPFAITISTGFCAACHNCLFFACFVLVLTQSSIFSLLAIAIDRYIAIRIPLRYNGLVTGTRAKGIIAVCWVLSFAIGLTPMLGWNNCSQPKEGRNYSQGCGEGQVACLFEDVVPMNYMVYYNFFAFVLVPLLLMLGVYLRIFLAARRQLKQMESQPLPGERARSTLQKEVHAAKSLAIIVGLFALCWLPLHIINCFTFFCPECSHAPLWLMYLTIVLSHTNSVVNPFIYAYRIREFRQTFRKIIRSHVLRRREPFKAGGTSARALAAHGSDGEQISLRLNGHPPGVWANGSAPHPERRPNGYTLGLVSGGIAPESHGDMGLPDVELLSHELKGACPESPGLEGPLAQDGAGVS
Chain of Albumin (P02769 whole entry): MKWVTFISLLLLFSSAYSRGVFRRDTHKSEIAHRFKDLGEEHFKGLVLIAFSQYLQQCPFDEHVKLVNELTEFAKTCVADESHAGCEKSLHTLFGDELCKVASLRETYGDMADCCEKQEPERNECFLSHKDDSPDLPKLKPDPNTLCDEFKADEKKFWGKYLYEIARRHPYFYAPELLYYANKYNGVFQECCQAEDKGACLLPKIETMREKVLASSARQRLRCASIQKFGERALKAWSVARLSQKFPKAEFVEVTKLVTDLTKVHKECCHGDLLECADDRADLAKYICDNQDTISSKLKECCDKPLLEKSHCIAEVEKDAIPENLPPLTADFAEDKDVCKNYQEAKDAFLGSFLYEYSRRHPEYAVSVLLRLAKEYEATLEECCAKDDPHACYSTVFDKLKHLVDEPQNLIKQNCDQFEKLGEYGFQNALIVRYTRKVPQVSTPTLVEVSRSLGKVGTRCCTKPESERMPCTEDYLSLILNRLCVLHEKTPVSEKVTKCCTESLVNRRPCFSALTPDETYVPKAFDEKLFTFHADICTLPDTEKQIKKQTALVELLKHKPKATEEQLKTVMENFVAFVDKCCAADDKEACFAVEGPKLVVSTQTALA

SMILES	Amount bound [1] [M/g]	k' [2]	MPR [3]	pKa [4]
CC(C)C(Nc1ncnc2c1ncn2C1O[C@H](CO)[C@@H](O)[C@H]1O)C(C)C (some centres undefined)	2.97	1	0.75	
OC[C@H]1O[C@@H](n2cnc3c(NC4CC5CCC4C5)ncnc32)[C@H](O)[C@@H]1O (stereo in doubt; 57) [listing 1 of 2 here]			0.54	
CC1(Nc2ncnc3c2ncn3C2O[C@H](CO)[C@@H](O)[C@H]2O)CCCC1 (some centres undefined)		5.02	0.033	
OC[C@H]1O[C@@H](n2cnc3c(NC4CC4)ncnc32)[C@H](O)[C@@H]1O		0.2	0.38	
OC[C@H]1OC(n2cnc3c(NC(Cc4ccccc4)Cc4ccccc4)ncnc32)[C@H](O)[C@@H]1O (some centres undefined)		14.83	0.33	
C[C@H](Cc1ccccc1)Nc1ncnc2c1ncn2[C@@H]1O[C@H](CO)[C@@H](O)[C@H]1O [(R)-PIA]		2.57		3.4
C#CCNc1ncnc2c1ncn2C1O[C@H](CO)[C@@H](O)[C@H]1O (some centres undefined)		0.21	0.23	
CN(C)c1ncnc2c1ncn2[C@@H]1O[C@H](CO)[C@@H](O)[C@H]1O			0.001	
CCCCC(C)Nc1ncnc2c1ncn2C1O[C@H](CO)[C@@H](O)[C@H]1O (some centres undefined)		4.46	0.56	
OC[C@H]1O[C@@H](n2cnc3c(Cl)ncnc32)[C@H](O)[C@@H]1O			0.023	
OC[C@H]1O[C@@H](n2cnc3c(N[C@H]4C[C@@H]4c4ccccc4)ncnc32)[C@H](O)[C@@H]1O		2.36	0.7	
CCC(CNc1ncnc2c1ncn2C1O[C@H](CO)[C@@H](O)[C@H]1O)c1ccccc1 (some centres undefined)		5.89	3.3	
CCCC(CCC)Nc1ncnc2c1ncn2C1O[C@H](CO)[C@@H](O)[C@H]1O (some centres undefined)	7.1	5.57	0.81	
CC(C)Nc1ncnc2c1ncn2[C@@H]1O[C@H](CO)[C@@H](O)[C@H]1O	0.41	0.54	0.71	
CC(C)(C)CCNc1ncnc2c1ncn2C1O[C@H](CO)[C@@H](O)[C@H]1O (some centres undefined)		4.71	0.084	
OC[C@H]1O[C@@H](n2cnc3cncnc32)[C@H](O)[C@@H]1O			0.023	
CC[C@H](CO)Nc1ncnc2c1ncn2[C@@H]1O[C@H](CO)[C@@H](O)[C@H]1O		0.4	0.77	
OC[C@H]1O[C@@H](n2cnc3c(NC4CC5CCC4C5)ncnc32)[C@H](O)[C@@H]1O (stereo in doubt; 58) [listing 1 of 2 here]			0.55	
CC(C)(C)CNc1ncnc2c1ncn2C1O[C@H](CO)[C@@H](O)[C@H]1O (some centres undefined)		2.5	0.064	
CCNc1ncnc2c1ncn2C1O[C@H](CO)[C@@H](O)[C@H]1O (some centres undefined)		0.29	0.15	
CCC(CC)Nc1ncnc2c1ncn2C1O[C@H](CO)[C@@H](O)[C@H]1O (some centres undefined)	0.78	1.64	4	3.3
C[C@@H](CCc1ccccc1)Nc1ncnc2c1ncn2[C@@H]1O[C@H](CO)[C@@H](O)[C@H]1O		6.47	0.05	
OC[C@H]1O[C@@H](n2cnc3c(NC4C5CCC4CC5)ncnc32)[C@H](O)[C@@H]1O (some centres undefined)		3.5	0.39	

SMILES	Amount bound [1] [M/g]	k' [2]	MPR [3]	pKa [4]
C[C@@H](Nc1ncnc2c1ncn2[C@@H]1O[C@H](CO)[C@@H](O)[C@H]1O)[C@@H](O)c1ccccc1		1.32	2.9	
CC[C@H](C)Nc1ncnc2c1ncn2C1O[C@H](CO)[C@@H](O)[C@H]1O (single isomer, unassigned)	0.53	0.96	2.6	
C[C@H](CNc1ncnc2c1ncn2[C@@H]1O[C@H](CO)[C@@H](O)[C@H]1O)c1ccccc1		3	3	
C[C@H](Nc1ncnc2c1ncn2[C@@H]1O[C@H](CO)[C@@H](O)[C@H]1O)c1ccccc1		1.89	0.2	
C[C@@H](Nc1ncnc2c1ncn2[C@@H]1O[C@H](CO)[C@@H](O)[C@H]1O)[C@H](O)c1ccccc1		0.96	1.8	
OC[C@H]1OC(n2cnc3c(NCC(O)c4ccccc4)ncnc32)[C@H](O)[C@@H]1O (some centres undefined)		0.79	1.4	
C=CCNc1ncnc2c1ncn2[C@@H]1O[C@H](CO)[C@@H](O)[C@H]1O		0.36	0.23	
C[C@@H](CNc1ncnc2c1ncn2[C@@H]1O[C@H](CO)[C@@H](O)[C@H]1O)c1ccccc1		2.89	2.4	
CCCCCCNc1ncnc2c1ncn2C1O[C@H](CO)[C@@H](O)[C@H]1O (some centres undefined)		5.88	0.2	
Cc1ncnc2c1ncn2[C@@H]1O[C@H](CO)[C@@H](O)[C@H]1O			0.007	
OC[C@H]1OC(n2cnc3c(NCC4CC4)ncnc32)[C@H](O)[C@@H]1O (some centres undefined)		0.71	0.58	
OC[C@H]1O[C@@H](n2cnc3c(NC4CC5CCC4C5)ncnc32)[C@H](O)[C@@H]1O (stereo in doubt; 58) [listing 2 of 2 here]	2.09	2.64		
CNc1ncnc2c1ncn2[C@@H]1O[C@H](CO)[C@@H](O)[C@H]1O		0.07	0.05	
C[C@@H](Nc1ncnc2c1ncn2[C@@H]1O[C@H](CO)[C@@H](O)[C@H]1O)c1ccccc1		1.64	0.52	3.3
CCCCCC(C)Nc1ncnc2c1ncn2C1O[C@H](CO)[C@@H](O)[C@H]1O (some centres undefined)		8.54	0.31	
OC[C@H]1OC(n2cnc3c(NCCC4CCCCC4)ncnc32)[C@H](O)[C@@H]1O (some centres undefined)		8.92	0.04	
CC(CC1CCCCC1)Nc1ncnc2c1ncn2C1O[C@H](CO)[C@@H](O)[C@H]1O (some centres undefined)	19.3	8.92	0.15	
OC[C@H]1O[C@@H](n2cnc3c(NC4CC5CCC4C5)ncnc32)[C@H](O)[C@@H]1O (stereo in doubt; 57) [listing 2 of 2 here]		2.63		
CC(C)(Cc1ccccc1)Nc1ncnc2c1ncn2C1O[C@H](CO)[C@@H](O)[C@H]1O (some centres undefined)		7.43	0.011	
OC[C@H]1OC(n2cnc3c(NCC4CCCCC4)ncnc32)[C@H](O)[C@@H]1O (some centres undefined)	7.1	4.67	0.14	
CCCC(C)Nc1ncnc2c1ncn2C1O[C@H](CO)[C@@H](O)[C@H]1O (some centres undefined)		2.38	1.1	
CN(Nc1ncnc2c1ncn2C1O[C@H](CO)[C@@H](O)[C@H]1O)c1ccccc1 (some centres undefined)		0.93	1.8	
COc1ncnc2c1ncn2[C@@H]1O[C@H](CO)[C@@H](O)[C@@H]1O		0.16	0.004	

SMILES	Amount bound [1] [M/g]	k' [2]	MPR [3]	pKa [4]
NNc1ncnc2c1ncn2[C@@H]1O[C@H](CO)[C@@H](O)[C@H]1O		0.14	0.046	
CCCCCNc1ncnc2c1ncn2[C@@H]1O[C@H](CO)[C@@H](O)[C@H]1O		3.08	0.36	
CCCCCCC(C)Nc1ncnc2c1ncn2C1O[C@H](CO)[C@@H](O)[C@H]1O (some centres undefined)		16.88	0.052	
CCCCNc1ncnc2c1ncn2[C@@H]1O[C@H](CO)[C@@H](O)[C@H]1O	1.06	1.59	0.38	
OC[C@H]1O[C@@H](n2cnc3c(NC4CCC4)ncnc32)[C@H](O)[C@@H]1O		0.2	1.6	
C[C@@H](CO)Nc1ncnc2c1ncn2C1O[C@H](CO)[C@@H](O)[C@H]1O (some centres undefined)		0.28	0.098	
CC[C@@H](CO)Nc1ncnc2c1ncn2[C@@H]1O[C@H](CO)[C@@H](O)[C@H]1O		0.52	0.12	
NCCNc1ncnc2c1ncn2C1O[C@H](CO)[C@@H](O)[C@H]1O (some centres undefined)		0.11	0.072	
C[C@@H](Cc1ccccc1)Nc1ncnc2c1ncn2[C@@H]1OC(CO)[C@@H](O)[C@H]1O (single isomer, unassigned)		2.61		
OC[C@H]1O[C@@H](n2cnc3/c(=N\OCc4ccccc4)[nH]cnc32)[C@H](O)[C@@H]1O		1.04	0.42	
OC[C@H]1O[C@@H](n2cnc3/c(=N\O)[nH]cnc32)[C@H](O)[C@@H]1O			0.16	
CC(C)CNc1ncnc2c1ncn2C1O[C@H](CO)[C@@H](O)[C@H]1O (some centres undefined)	0.74	1	0.75	
OC[C@H]1O[C@@H](n2cnc3c(N[C@@H]4C[C@H]4c4ccccc4)ncnc32)[C@H](O)[C@@H]1O		2.43	0.31	
OC[C@H]1OC(n2cnc3c(NC(C4CC4)C4CC4)ncnc32)[C@H](O)[C@@H]1O (some centres undefined)		2.68	1.5	
C[C@H](CCc1ccccc1)Nc1ncnc2c1ncn2[C@@H]1O[C@H](CO)[C@@H](O)[C@H]1O		6.11	0.19	
OCCNc1ncnc2c1ncn2C1O[C@H](CO)[C@@H](O)[C@H]1O (some centres undefined)	0.53	0.14	0.14	
CCCNc1ncnc2c1ncn2C1O[C@H](CO)[C@@H](O)[C@H]1O (some centres undefined)		0.57	0.64	
OC[C@H]1O[C@@H](n2cnc3c(NC4CCCC4)ncnc32)[C@H](O)[C@@H]1O [N6-CYCLOPENTYLADENOSINE]		1.25	1.8	
OC[C@H]1O[C@@H](n2cnc3c(NCCc4ccccc4)ncnc32)[C@H](O)[C@@H]1O		1.77	2	3.6
CC[C@@H](C)Nc1ncnc2c1ncn2[C@@H]1O[C@H](CO)[C@@H](O)[C@H]1O	0.36	0.89	0.88	3.7
OC[C@H]1O[C@@H](n2cnc3c(NC4CCCCCC4)ncnc32)[C@H](O)[C@@H]1O	3.4	4.04	0.18	
OC[C@H]1O[C@@H](n2cnc3c(NC4CCCCC4)ncnc32)[C@H](O)[C@@H]1O	1.3	2.12		
OC[C@H]1O[C@@H](n2cnc3c(NO)ncnc32)[C@H](O)[C@@H]1O		0.16		
